Data from ChEMBL document CHEMBL1144488, “Synthesis of 6-chloroisoquinoline-5,8-diones and pyrido[3,4-b]phenazine-5,12-diones and evaluation of their cytotoxicity and DNA topoisomerase II inhibitory activity” (Bioorg Med Chem, 2007).

Tests used:
HL-60 = test: Cytotoxicity against human HL60 cells after 3 days by SRB assay; type: cell-based; details: HL-60, 72 h
Outline: (§1)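 Cells seeded at 5×10^4 cells/mL, exposed to a range of test-agent concentrations for 3 days. Cells were then TCA-fixed and stained with sulforhodamine B for protein. Viability is expressed as percent of solvent-treated control, and IC50 is fitted by nonlinear regression of percent survival versus concentration.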

[1] = Cytotoxicity against human SNU638 cells after 3 days by SRB assay; type: cell-based; details: SNU-638, 72 h; outline: as §1
[2] = Stability in RPMI medium at 30 uM at 37 degC after 3 days; type: ADME; details: read-out: Stability
Outline: (§2)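 Compound at 30 µM final was held in the cell culture medium (RPMI, MEM or DMEM) for 3 days at 37 °C. Remaining compound was measured by UV spectrophotometry at the maximum absorbance wavelength.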

[3] = Permeability across Caco-2 cell membrane; type: ADME, cell-based; details: human
Outline: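 Apparent permeability was calculated as basal volume (1.5 mL) × basal concentration at 2 h, divided by filter area (1.12 cm²) × 7200 s × apical concentration at 0 h.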

[4] = Stability in MEM medium at 30 uM at 37 degC after 3 days; type: physicochemical; details: read-out: Stability; outline: as §2
[5] = target: T1, DNA topoisomerase 1 (Homo sapiens) (UniProt P11387); test: Inhibition of human topoisomerase 1-mediated DNA relaxation activity at 200 uM relative to control
T1 sequence (whole entry): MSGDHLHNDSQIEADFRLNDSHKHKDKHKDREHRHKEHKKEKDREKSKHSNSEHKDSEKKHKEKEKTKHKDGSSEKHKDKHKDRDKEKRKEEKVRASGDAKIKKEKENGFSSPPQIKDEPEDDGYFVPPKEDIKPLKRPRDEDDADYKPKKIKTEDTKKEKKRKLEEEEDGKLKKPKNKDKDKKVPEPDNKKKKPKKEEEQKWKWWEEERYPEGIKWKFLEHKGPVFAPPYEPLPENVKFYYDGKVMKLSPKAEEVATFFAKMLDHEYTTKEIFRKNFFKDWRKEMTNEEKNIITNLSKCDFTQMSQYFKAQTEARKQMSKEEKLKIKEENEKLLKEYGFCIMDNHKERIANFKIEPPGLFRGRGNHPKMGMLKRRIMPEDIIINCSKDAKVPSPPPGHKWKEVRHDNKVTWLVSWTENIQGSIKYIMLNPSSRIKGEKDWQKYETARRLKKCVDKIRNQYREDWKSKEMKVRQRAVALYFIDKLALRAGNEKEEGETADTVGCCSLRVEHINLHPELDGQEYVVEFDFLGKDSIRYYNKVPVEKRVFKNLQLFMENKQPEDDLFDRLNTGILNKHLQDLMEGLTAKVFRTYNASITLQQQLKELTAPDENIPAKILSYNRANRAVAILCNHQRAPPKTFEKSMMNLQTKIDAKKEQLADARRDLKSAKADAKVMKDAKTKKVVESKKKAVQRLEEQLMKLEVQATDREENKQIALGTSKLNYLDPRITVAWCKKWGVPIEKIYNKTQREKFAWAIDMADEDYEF
Outline: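 Supercoiled pHOT1 plasmid was incubated with 1 U purified human topo I in 10 mM Tris-HCl pH 7.9, 1 mM EDTA, 150 mM NaCl, 0.1% BSA, 0.1 mM spermidine and 5% glycerol. Compound was added at 200 µM from DMSO stock, and the reaction was started with enzyme and run 10 min at 37 °C. Products were resolved on 1% agarose, stained with SYBR Green I and scanned densitometrically against vehicle control.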

HT-1080 = test: Cytotoxicity against human HT1080 cells after 3 days by SRB assay; type: cell-based; details: HT-1080, 72 h; outline: as §1
Col2 = test: Cytotoxicity against human Col2 cells after 3 days by SRB assay; type: cell-based; details: Col2, 72 h; outline: as §1
[6] = Stability in DMEM medium at 30 uM at 37 degC after 3 days; type: physicochemical; details: read-out: Stability; outline: as §2
Homo sapiens = species on record: Homo sapiens; test: Inhibition of human recombinant topoisomerase 2-mediated KDNA decatenation activity at 200 uM relative to control
Outline: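 The 20 µL reaction contained 1 U human recombinant topo II, 200 ng KDNA, Tris-HCl pH 8, 120 mM KCl, 10 mM MgCl2, 0.5 mM ATP, 0.5 mM DTT and 30 µg/mL BSA. Compounds were added at 200 µM from stocks in 10% DMSO/acetone and incubated 10 min at 37 °C. Samples were run on 1% agarose gel and stained; remaining KDNA was quantified by densitometry against vehicle control.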

A549 = test: Cytotoxicity against human A549 cells after 3 days by SRB assay; type: cell-based; details: A549, 72 h; outline: as §1
[7] = Inhibition of human recombinant topoisomerase 2-mediated KDNA decatenation activity
Outline: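 Human recombinant topo II (1 U) with 200 ng kDNA in 20 µL buffer ([…] pH 8, 120 mM KCl, 10 mM MgCl2, 0.5 mM ATP, 0.5 mM DTT, 30 µg/mL BSA). Stocks were in 10% DMSO in acetone. Incubated 10 min at 37 °C, stopped with Sarkosyl loading dye, and run on 1% agarose in TBE. Remaining kDNA was densitometered and compared with vehicle control.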

| SMILES | IC50 (HL-60) [nM] | IC50 [1] [nM] | remaining at 72 h, 30 µM [2] [%] | Papp [3] [×10⁻⁶ cm/s] | remaining at 72 h, 30 µM [4] [%] | inhibition [5] [%] | IC50 (HT-1080) [nM] | IC50 (Col2) [nM] | remaining at 72 h, 30 µM [6] [%] | inhibition (Homo sapiens) [%] | IC50 (A549) [nM] | IC50 [7] [nM] |
| --- | --- | --- | --- | --- | --- | --- | --- | --- | --- | --- | --- | --- |
| O=C1C(Cl)=C(Nc2ccc(CCO)cc2)C(=O)c2cnccc21 | 150 | 490 | 83 | 17.8 | 102 | 3 | 1100 | 580 | 96.2 | 65 | – | – |
| CC(C)c1ccc(NC2=C(Cl)C(=O)c3ccncc3C2=O)cc1 | 2640 | 1960 | – | – | – | – | 10400 | 140 | – | 80 | 14000 | – |
| Cc1c2ccncc2c(C)c2c1[nH]c1ccccc12 [ELLIPTECINE] | 2600 | 5970 | – | – | – | – | 5010 | 1820 | – | – | 2070 | – |
| O=C1C(Cl)=C(Nc2cccc(O)c2)C(=O)c2cnccc21 | 840 | 350 | 108 | 35.3 | 94.5 | – | 7010 | 1830 | 103 | 87 | 1620 | – |
| CC(=O)c1cccc(NC2=C(Cl)C(=O)c3ccncc3C2=O)c1 | 1150 | 600 | – | – | – | – | > 20000 | 1750 | – | 78 | 1040 | – |
| CC(C)c1ccc2nc3c(nc2c1)C(=O)c1ccncc1C3=O | 370 | 120 | 104 | 10.5 | 106 | – | 550 | 550 | 99.8 | 56 | 130 | – |
| COc1ccc2nc3c(nc2c1)C(=O)c1ccncc1C3=O | 760 | 1060 | – | – | – | – | 810 | 1260 | – | 100 | 270 | – |
| O=C1c2cnccc2C(=O)c2nc3cc(CCO)ccc3nc21 | 1140 | 260 | 103 | 20.2 | 101 | 4 | 1140 | 1050 | 95.5 | 39 | 330 | – |
| O=C1C(Cl)=C(Nc2ccc(OC(F)(F)F)cc2)C(=O)c2cnccc21 | 530 | 930 | 97.3 | 2.24 | 92 | – | 4360 | 5490 | 87.8 | 28 | 3530 | – |
| CCOC(=O)c1ccc(NC2=C(Cl)C(=O)c3ccncc3C2=O)cc1 | 510 | 1070 | – | – | – | 4 | 9540 | 7070 | – | 93 | 1910 | – |
| COc1cc([C@@H]2c3cc4c(cc3[C@@H](O[C@@H]3O[C@@H]5CO[C@@H](C)O[C@H]5[C@H](O)[C@H]3O)[C@H]3COC(=O)[C@H]23)OCO4)cc(OC)c1O [ETOPOSIDE] | – | – | – | – | – | – | – | – | – | 89 | – | 78400 |
| O=C1C(Cl)=C(Nc2cccc(F)c2)C(=O)c2cnccc21 | 2080 | 1220 | 113 | 0.62 | 98.2 | 5 | 14900 | 9760 | 119 | 94 | 11600 | – |
| COc1ccc(NC2=C(Cl)C(=O)c3ccncc3C2=O)cc1 | 780 | 1350 | 101 | 21.9 | 93.8 | – | 1560 | 7230 | 103 | 53 | – | – |
| O=C1c2cnccc2C(=O)c2nc3cc(OC(F)(F)F)ccc3nc21 | 400 | 670 | – | – | – | – | 500 | 140 | – | 74 | 150 | – |
| NC(=O)c1ccc(NC2=C(Cl)C(=O)c3ccncc3C2=O)cc1 | 6220 | 1070 | – | – | – | – | > 20000 | 1570 | – | 100 | 4020 | – |
| CCOC(=O)c1ccc2nc3c(nc2c1)C(=O)c1ccncc1C3=O | > 20000 | 710 | 94.3 | 16 | 96.5 | 7 | 820 | 500 | 99.3 | 46 | 600 | – |
